Test results: ChEMBL document CHEMBL1134325, “Diaminoindanes as microsomal triglyceride transfer protein inhibitors” (J Med Chem, 2001)

Key:
[1] = biological target: T1, Microsomal triglyceride transfer protein large subunit (Homo sapiens, UniProt P55157); assay: In vitro inhibitory activity against MTP using MTP transfer assay
T1 sequence (P55157 whole entry): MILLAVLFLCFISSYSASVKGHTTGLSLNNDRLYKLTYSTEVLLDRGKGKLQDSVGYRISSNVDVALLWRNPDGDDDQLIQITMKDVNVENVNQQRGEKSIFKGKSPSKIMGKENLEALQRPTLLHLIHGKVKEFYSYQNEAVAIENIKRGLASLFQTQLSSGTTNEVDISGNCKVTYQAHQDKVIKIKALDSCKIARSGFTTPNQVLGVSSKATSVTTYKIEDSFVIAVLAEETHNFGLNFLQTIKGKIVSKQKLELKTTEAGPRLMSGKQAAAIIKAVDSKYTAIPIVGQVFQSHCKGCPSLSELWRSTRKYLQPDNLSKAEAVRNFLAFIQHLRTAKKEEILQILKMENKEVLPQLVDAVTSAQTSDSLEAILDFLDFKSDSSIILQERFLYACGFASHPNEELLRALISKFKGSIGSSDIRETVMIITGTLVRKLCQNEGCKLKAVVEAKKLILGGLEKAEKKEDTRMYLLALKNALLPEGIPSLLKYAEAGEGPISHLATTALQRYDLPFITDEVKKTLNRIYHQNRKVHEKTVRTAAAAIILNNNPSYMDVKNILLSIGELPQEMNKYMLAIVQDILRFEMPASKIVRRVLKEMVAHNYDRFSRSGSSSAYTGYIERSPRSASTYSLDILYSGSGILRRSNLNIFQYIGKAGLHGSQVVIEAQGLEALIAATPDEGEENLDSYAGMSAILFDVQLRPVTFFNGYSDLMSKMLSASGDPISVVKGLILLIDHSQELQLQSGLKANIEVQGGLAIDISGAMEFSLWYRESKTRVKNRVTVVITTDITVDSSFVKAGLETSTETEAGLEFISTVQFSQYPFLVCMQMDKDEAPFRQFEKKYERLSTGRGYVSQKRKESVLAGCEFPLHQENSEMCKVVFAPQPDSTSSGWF

Canis familiaris [2] = assay: Inhibition of plasma total triglycerides in the normolipidemic dogs after day 4 of oral administration of 5 mg/kg/day.; format: functional, Canis lupus familiaris
Canis familiaris [3] = assay: Inhibition of plasma total triglycerides in the normolipidemic dogs after day 3 of oral administration of 10 mg/kg/day.; format: functional, Canis lupus familiaris
Canis familiaris [4] = assay: Inhibition of plasma total triglycerides in the normolipidemic dogs after day 3 of oral administration of 5 mg/kg/day.; format: functional, Canis lupus familiaris
Canis familiaris [5] = assay: Inhibition of plasma total triglycerides in the normolipidemic dogs after day 4 of oral administration of 10 mg/kg/day. Values in the parentheses indicate mean percent inhibition for drug treated dogs.; format: functional, Canis lupus familiaris
Canis familiaris [6] = assay: Inhibition of plasma total cholesterol in the normolipidemic dogs after day 0 of oral administration of 10 mg/kg/day.; format: functional, Canis lupus familiaris
Summary of the method: (§1)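 Normolipidemic dogs dosed once daily for 4 days by oral gavage, compound suspended in cornstarch vehicle. Plasma sampled 24 h after dosing on days 0, 2, 3 and 4, assayed for triglycerides and total cholesterol (mg/dL). Mean percent inhibition versus day-0 level is given for treated dogs; n = 6 per group; significance by one-way ANOVA, p < 0.05.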

Canis familiaris [7] = assay: Inhibition of plasma total cholesterol in the normolipidemic dogs after day 0 of oral administration of 5 mg/kg/day.; format: functional, Canis lupus familiaris; summary of the method: as §1
Canis familiaris [8] = assay: Inhibition of plasma total cholesterol in the normolipidemic dogs after day 2 of oral administration of 10 mg/kg/day.; format: functional, Canis lupus familiaris; summary of the method: as §1
Canis familiaris [9] = assay: Inhibition of plasma total cholesterol in the normolipidemic dogs after day 2 of oral administration of 5 mg/kg/day.; format: functional, Canis lupus familiaris; summary of the method: as §1
Canis familiaris [10] = assay: Inhibition of plasma total cholesterol in the normolipidemic dogs after day 3 of oral administration of 10 mg/kg/day.; format: functional, Canis lupus familiaris; summary of the method: as §1
Canis familiaris [11] = assay: Inhibition of plasma total cholesterol in the normolipidemic dogs after day 3 of oral administration of 5 mg/kg/day.; format: functional, Canis lupus familiaris; summary of the method: as §1
Canis familiaris [12] = assay: Inhibition of plasma total cholesterol in the normolipidemic dogs after day 4 of oral administration of 10 mg/kg/day. Values in the parentheses indicate mean percent inhibition for drug treated dogs.; format: functional, Canis lupus familiaris; summary of the method: as §1
Canis familiaris [13] = assay: Inhibition of plasma total cholesterol in the normolipidemic dogs after day 4 of oral administration of 5 mg/kg/day. Values in the parentheses indicate mean percent inhibition for drug treated dogs.; format: functional, Canis lupus familiaris; summary of the method: as §1
Canis familiaris [14] = assay: Inhibition of plasma total triglycerides in the normolipidemic dogs after day 0 of oral administration of 10 mg/kg/day.; format: functional, Canis lupus familiaris; summary of the method: as §1
Canis familiaris [15] = assay: Inhibition of plasma total triglycerides in the normolipidemic dogs after day 0 of oral administration of 5 mg/kg/day.; format: functional, Canis lupus familiaris; summary of the method: as §1
Canis familiaris [16] = assay: Inhibition of plasma total triglycerides in the normolipidemic dogs after day 2 of oral administration of 10 mg/kg/day.; format: functional, Canis lupus familiaris; summary of the method: as §1
Rattus norvegicus [17] = assay: Inhibition of total cholesterol in normolipidemic rats after 24 hr of 10 mg/kg oral dosing; no significant change; format: functional, organism-based; parameters: dose 10 mg/kg
Summary of the method: (§2)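 Overnight-fasted normolipidemic rats received a single oral dose in cornstarch vehicle. Blood was drawn at 2, 6 and 24 h post-dose and assayed for triglycerides and total cholesterol, with free access to food after the 6 h sample. Value is mean percent inhibition versus a separate vehicle-treated group, unpaired t test p < 0.05, NS = no significant change, N = 6.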

Rattus norvegicus [18] = assay: Inhibition of plasma triglycerides in normolipidemic rats after 2 hr of 10 mg/kg oral dosing; format: functional; summary of the method: as §2
Rattus norvegicus [19] = assay: Inhibition of plasma triglycerides in normolipidemic rats after 2 hr of 50 mg/kg oral dosing; format: functional; summary of the method: as §2
Rattus norvegicus [20] = assay: Inhibition of plasma triglycerides in normolipidemic rats after 6 hr of 10 mg/kg oral dosing; format: functional; summary of the method: as §2
Rattus norvegicus [21] = assay: Inhibition of plasma triglycerides in normolipidemic rats after 6 hr of 50 mg/kg oral dosing; format: functional; summary of the method: as §2
Rattus norvegicus [22] = assay: Inhibition of total cholesterol in normolipidemic rats after 2 hr of 10 mg/kg oral dosing; format: functional; summary of the method: as §2
Rattus norvegicus [23] = assay: Inhibition of total cholesterol in normolipidemic rats after 2 hr of 50 mg/kg oral dosing; format: functional; summary of the method: as §2
Rattus norvegicus [24] = assay: Inhibition of total cholesterol in normolipidemic rats after 6 hr of 10 mg/kg oral dosing; format: functional; summary of the method: as §2
Rattus norvegicus [25] = assay: Inhibition of total cholesterol in normolipidemic rats after 6 hr of 50 mg/kg oral dosing; format: functional; summary of the method: as §2
Rattus norvegicus [26] = assay: Inhibition of plasma triglycerides in normolipidemic rats after 24 hr of 10 mg/kg oral dosing; no significant change; format: functional, organism-based; parameters: dose 10 mg/kg; summary of the method: as §2
Rattus norvegicus [27] = assay: Inhibition of plasma triglycerides in normolipidemic rats after 24 h of 50 mg/kg oral dosing; no significant change; format: functional, organism-based; parameters: dose 50 mg/kg; summary of the method: as §2
Canis familiaris [28] = assay: Inhibition of plasma total triglycerides in the normolipidemic dogs after day 2 of oral administration of 5 mg/kg/day.; format: functional, Canis lupus familiaris; summary of the method: as §1
Rattus norvegicus [29] = assay: Inhibition of total cholesterol in normolipidemic rats after 24 hr of 50 mg/kg oral dosing; format: functional; summary of the method: as §2

## Cc1cccc(C(=O)Nc2ccc3c(c2)C[C@@H](NCc2ccccn2)C3)c1-c1ccc(C(F)(F)F)cc1
[1]
  IC50: 100 nM
Canis familiaris [2]
  Lipid level: 32 mg/dL
Canis familiaris [3]
  Lipid level: <27 mg/dL
Canis familiaris [4]
  Lipid level: 41 mg/dL
Canis familiaris [5]
  Lipid level: <23 mg/dL
Canis familiaris [6]
  Lipid level: 125 mg/dL
Canis familiaris [7]
  Lipid level: 130 mg/dL
Canis familiaris [8]
  Lipid level: <69 mg/dL
Canis familiaris [9]
  Lipid level: <110 mg/dL
Canis familiaris [10]
  Lipid level: <54 mg/dL
Canis familiaris [11]
  Lipid level: <99 mg/dL
Canis familiaris [12]
  Lipid level: <36 mg/dL
Canis familiaris [13]
  Lipid level: <94 mg/dL
Canis familiaris [14]
  Lipid level: 46 mg/dL
Canis familiaris [15]
  Lipid level: 36 mg/dL
Canis familiaris [16]
  Lipid level: <26 mg/dL
Rattus norvegicus [17]
  NS: no significant change
Rattus norvegicus [18]
  Reduction: 86%
Rattus norvegicus [19]
  Reduction: 91%
Rattus norvegicus [20]
  Reduction: 47%
Rattus norvegicus [21]
  Reduction: 88%
Rattus norvegicus [22]
  Reduction: 34%
Rattus norvegicus [23]
  Reduction: 40%
Rattus norvegicus [24]
  Reduction: 35%
Rattus norvegicus [25]
  Reduction: 57%
Rattus norvegicus [26]
  NS: no significant change
Rattus norvegicus [27]
  NS: no significant change
Canis familiaris [28]
  Lipid level: 38 mg/dL
Rattus norvegicus [29]
  Reduction: 29%
